Data on five compounds can be found in paper PMC6106105 (Journal of the Endocrine Society, 2018).

Where two headings read alike, the source gives them in different places. Numbered stars: 1 amine (or outer) side, 2 acyl side, 3 side chain; on linkers, the order of the positions; unused ones are H or OH. Square brackets hold non-standard residues; d marks the D form. Side chains are listed from the residue outwards. Peptide text beside a SMILES is read from it. * marks the point of attachment. Ethylenediamine = C(CN[*:2])N[*:1]; Hyp = O=C(O)[C@@H]1C[C@@H](O)CN1; Phg = N[C@H](C(=O)O)c1ccccc1; CO = O=C([*:1])[*:2]; Bn = c1ccc(C*)cc1

Test [1] has as its target T1, rat Sstr2A (Rattus norvegicus, UniProt P30680). Type of test: cell-based. The following applies: for Emax: read-out: cAMP Emax.
In test [2] the target is T1, rat Sstr2A. Put plainly: Sstr2A receptor internalization, cell surface ELISA in GH12C1-Sstr2A cells. The following applies: for Emax: read-out: Internalization Emax. The test is classed as cell-based. In general terms: ELISA stands for enzyme-linked immunosorbent assay.
Test [3] deals with T1, rat Sstr2A. The test is described as follows: Membrane potential. Type of test: cell-based. Particulars: read-out: Hyperpolarization Emax.
Another test concerns GH4C1 cells. The test is described as follows: Membrane potential. The following applies: for hyperpolarization response (agonist, in words): 100 nM (Fig. 3A). Type of test: cell-based, rat. The method in brief:
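Rat GH4C1 cells grown in F12 with 12.5% horse serum and 2.5% FBS, plated 150,000/well on poly-D-ornithine. Loaded 30 min with FLIPR Membrane Potential blue dye in HEPES-buffered saline, pH 7.4, then equilibrated 15 min at 37°C. After 30 s baseline, agonist was added and fluorescence read for 180 s (ex 530/em 565 nm). Output was F1/F0 minus control trace, averaged over three wells.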

In general, EC50 refers to the concentration that produces a half-maximal response. A word on the Emax: it is the maximal effect, on the per cent scale that the assay sets. In general, Kd refers to the free concentration of one partner at which half of the binding sites on the other are occupied at equilibrium, for simple one-to-one binding. The low end stands for tighter binding, the high end for weaker binding.

T1 sequence (P30680 whole entry): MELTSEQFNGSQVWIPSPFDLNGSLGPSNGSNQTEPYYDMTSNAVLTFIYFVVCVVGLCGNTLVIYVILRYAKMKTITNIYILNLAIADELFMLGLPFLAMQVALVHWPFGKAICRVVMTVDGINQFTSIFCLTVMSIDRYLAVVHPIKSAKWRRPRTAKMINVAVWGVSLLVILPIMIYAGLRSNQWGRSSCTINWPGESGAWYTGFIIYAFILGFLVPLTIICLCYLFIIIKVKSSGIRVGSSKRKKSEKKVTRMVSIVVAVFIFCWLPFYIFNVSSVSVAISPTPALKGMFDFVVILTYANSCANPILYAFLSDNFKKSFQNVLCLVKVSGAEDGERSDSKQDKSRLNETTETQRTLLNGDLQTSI

Take `NCCCC[C@@H]1NC(=O)[C@@H](Cc2c[nH]c3ccccc23)NC(=O)[C@H](c2ccccc2)NC(=O)[C@@H]2C[C@@H](OC(=O)NCCN)CN2C(=O)[C@H](Cc2ccccc2)NC(=O)[C@H](Cc2ccc(OCc3ccccc3)cc2)NC1=O` [SOM230, pasireotide diaspartate] (cyclo([Hyp]([CO-Ethylenediamine])[Phg][dW]KY(Bn)F); ring closure inferred): at rat Sstr2A [1], a half-maximal effect (EC50) was put at 58 ± 7 nM and the Emax was 100%. Also, on rat Sstr2A [2], the Kd worked out at 243 ± 63 nM and the Emax worked out at 5%. In addition, on rat Sstr2A [2] (SOM230 2 µM, 5-minute pretreatment, kept present throughout), the “shift in SS14 potency for receptor internalization after SOM230 pretreatment (Schild-plot analysis)” value was found to be 8.7 fold. Besides, the Emax at 1 µM on rat Sstr2A [3] worked out at 5%.
Consider “Des-AA^1,2,5-[DTrp^8,IAmp^9,^125ITyr^11]-Cbm-SRIF [Rivier #27]”, for which the “hyperpolarization response (agonist, in words)” value in the test on GH4C1 cells was “largely ineffective”.
Regarding `C[C@@H](O)[C@@H]1NC(=O)[C@H](CCCCN)NC(=O)[C@@H](Cc2c[nH]c3ccccc23)NC(=O)[C@H](Cc2ccccc2)NC(=O)[C@@H](NC(=O)[C@H](N)Cc2ccccc2)CSSC[C@@H](C(=O)N[C@H](CO)[C@@H](C)O)NC1=O` [Octreotide, octreotide], in the test with GH4C1 cells, the “hyperpolarization response (agonist, in words)” value is on record as “equivalent to that of SS14”. Also, the Emax on rat Sstr2A [1] and at rat Sstr2A [2] was 100% throughout. Also, the Emax at 0.1 µM on rat Sstr2A [3] turned out to be 107%.
As to “H-p-Chloro-Phe-D-Cys-β-(3-pyridyl)-Ala-D-Trp-Lys-tBu-Gly-Cys-2-Nal-NH2 trifluoroacetate salt [PRL-2915]”, in the test with GH4C1 cells (PRL-2915 (1 µM), SS14 (1 µM), 15 minutes pretreatment), the “effect on hyperpolarization response produced by SS14” value is “eliminated most of the hyperpolarization response”.
Regarding `C[C@H](N)C(=O)NCC(=O)N[C@H]1CSSC[C@@H](C(=O)O)NC(=O)[C@H](CO)NC(=O)[C@H]([C@@H](C)O)NC(=O)[C@H](Cc2ccccc2)NC(=O)[C@H]([C@@H](C)O)NC(=O)[C@H](CCCCN)NC(=O)[C@H](Cc2c[nH]c3ccccc23)NC(=O)[C@H](Cc2ccccc2)NC(=O)[C@H](Cc2ccccc2)NC(=O)[C@H](CC(N)=O)NC(=O)[C@H](CCCCN)NC1=O` [SS14, Somatostatin], the Emax at rat Sstr2A [1] and at rat Sstr2A [2] was 100% throughout. Further, the Emax at 0.1 µM on rat Sstr2A [3] stood at 100%.
